Data: ChEMBL document CHEMBL3046406, “Herbicidal potential of ophiobolins produced by Drechslera gigantea” (2006)
Calls of active or inactive are those of the source. The calls are words filed in the database; no cut-off is given here.

Assays:
Assay type in all cases: functional
[1] = test system: Sonchus oleraceus; assay: Herbicidal activity against Sonchus oleraceus assessed as diameter of leaf necrosis at 50 ug/ml measured after 2 days post-compound treatment by leaf puncture assay
How it was run: (§1)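 Detached leaf segments (about 5 cm) from young greenhouse-grown plants, each with a superficial puncture lesion (0.5 mm) made by glass capillary. Compound dissolved in DMSO, diluted with distilled water (final DMSO 2%), 8 µL droplet applied. Segments held on moist filter paper at 25 °C under continuous fluorescent light (10000 lux). DMSO droplets as control. Necrosis scored visually on a 0–3 scale at day 2.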

[2] = test system: Sonchus oleraceus; assay: Herbicidal activity against Sonchus oleraceus assessed as diameter of leaf necrosis at 100 ug/ml measured after 2 days post-compound treatment by leaf puncture assay; how it was run: as §1
[3] = test system: Sonchus oleraceus; assay: Herbicidal activity against Sonchus oleraceus assessed as diameter of leaf necrosis at 250 ug/ml measured after 2 days post-compound treatment by leaf puncture assay; how it was run: as §1
[4] = test system: Diplotaxis erucoides; assay: Herbicidal activity against Diplotaxis erucoides assessed as diameter of leaf necrosis at 50 ug/ml measured after 2 days post compound treatment by leaf puncture assay; how it was run: as §1
[5] = test system: Diplotaxis erucoides; assay: Herbicidal activity against Diplotaxis erucoides assessed as diameter of leaf necrosis at 100 ug/ml measured after 2 days post compound treatment by leaf puncture assay; how it was run: as §1
[6] = test system: Convolvulus arvensis; assay: Herbicidal activity against Convolvulus arvensis assessed as diameter of leaf necrosis at 50 ug/ml measured after 2 days post compound treatment by leaf puncture assay; how it was run: as §1
[7] = test system: Convolvulus arvensis; assay: Herbicidal activity against Convolvulus arvensis assessed as diameter of leaf necrosis at 100 ug/ml measured after 2 days post compound treatment by leaf puncture assay; how it was run: as §1
[8] = test system: Convolvulus arvensis; assay: Herbicidal activity against Convolvulus arvensis assessed as diameter of leaf necrosis at 250 ug/ml measured after 2 days post compound treatment by leaf puncture assay; how it was run: as §1
[9] = test system: Chenopodium album; assay: Herbicidal activity against Chenopodium album assessed as diameter of leaf necrosis at 50 ug/ml measured after 2 days post compound treatment by leaf puncture assay; how it was run: as §1
[10] = test system: Chenopodium album; assay: Herbicidal activity against Chenopodium album assessed as diameter of leaf necrosis at 250 ug/ml measured after 2 days post compound treatment by leaf puncture assay; how it was run: as §1
[11] = test system: Chenopodium album; assay: Herbicidal activity against Chenopodium album assessed as diameter of leaf necrosis at 100 ug/ml measured after 2 days post compound treatment by leaf puncture assay; how it was run: as §1
[12] = test system: Amaranthus retroflexus; assay: Herbicidal activity against Amaranthus retroflexus assessed as diameter of leaf necrosis at 50 ug/ml measured after 2 days post compound treatment by leaf puncture assay; how it was run: as §1
[13] = test system: Amaranthus retroflexus; assay: Herbicidal activity against Amaranthus retroflexus assessed as diameter of leaf necrosis at 250 ug/ml measured after 2 days post compound treatment by leaf puncture assay; how it was run: as §1
[14] = test system: Amaranthus retroflexus; assay: Herbicidal activity against Amaranthus retroflexus assessed as diameter of leaf necrosis at 100 ug/ml measured after 2 days post compound treatment by leaf puncture assay; how it was run: as §1
[15] = test system: Setaria viridis; assay: Herbicidal activity against Setaria viridis assessed as diameter of leaf necrosis at 50 ug/ml measured after 2 days post compound treatment by leaf puncture assay; how it was run: as §1
[16] = test system: Setaria viridis; assay: Herbicidal activity against Setaria viridis assessed as diameter of leaf necrosis at 100 ug/ml measured after 2 days post compound treatment by leaf puncture assay; how it was run: as §1
[17] = test system: Setaria viridis; assay: Herbicidal activity against Setaria viridis assessed as diameter of leaf necrosis at 250 ug/ml measured after 2 days post compound treatment by leaf puncture assay; how it was run: as §1
[18] = test system: Bromus sterilis; assay: Herbicidal activity against Bromus sterilis assessed as diameter of leaf necrosis at 250 ug/ml measured after 2 days post compound treatment by leaf puncture assay; how it was run: as §1
[19] = test system: Avena sterilis subsp. ludoviciana; assay: Herbicidal activity against Avena sterilis subsp. ludoviciana assessed as diameter of leaf necrosis at 50 ug/ml measured after 2 days post compound treatment by leaf puncture assay; how it was run: as §1
[20] = test system: Avena sterilis subsp. ludoviciana; assay: Herbicidal activity against Avena sterilis subsp. ludoviciana assessed as diameter of leaf necrosis at 100 ug/ml measured after 2 days post compound treatment by leaf puncture assay; how it was run: as §1
[21] = test system: Avena sterilis subsp. ludoviciana; assay: Herbicidal activity against Avena sterilis subsp. ludoviciana assessed as diameter of leaf necrosis at 250 ug/ml measured after 2 days post compound treatment by leaf puncture assay; how it was run: as §1
[22] = test system: Diplotaxis erucoides; assay: Herbicidal activity against Diplotaxis erucoides assessed as diameter of leaf necrosis at 250 ug/ml measured after 2 days post compound treatment by leaf puncture assay; how it was run: as §1
[23] = test system: Phalaris canariensis; assay: Herbicidal activity against Phalaris canariensis assessed as diameter of leaf necrosis at 50 ug/ml measured after 2 days post compound treatment by leaf puncture assay; how it was run: as §1
[24] = test system: Phalaris canariensis; assay: Herbicidal activity against Phalaris canariensis assessed as diameter of leaf necrosis at 100 ug/ml measured after 2 days post compound treatment by leaf puncture assay; how it was run: as §1
[25] = test system: Phalaris canariensis; assay: Herbicidal activity against Phalaris canariensis assessed as diameter of leaf necrosis at 250 ug/ml measured after 2 days post compound treatment by leaf puncture assay; how it was run: as §1
[26] = test system: Oloptum miliaceum; assay: Herbicidal activity against Piptatherum miliaceum assessed as diameter of leaf necrosis at 50 ug/ml measured after 2 days post compound treatment by leaf puncture assay; how it was run: as §1
[27] = test system: Oloptum miliaceum; assay: Herbicidal activity against Piptatherum miliaceum assessed as diameter of leaf necrosis at 100 ug/ml measured after 2 days post compound treatment by leaf puncture assay; how it was run: as §1
[28] = test system: Oloptum miliaceum; assay: Herbicidal activity against Piptatherum miliaceum assessed as diameter of leaf necrosis at 250 ug/ml measured after 2 days post compound treatment by leaf puncture assay; how it was run: as §1
[29] = test system: Echinochloa crus-galli; assay: Herbicidal activity against Echinochloa crus-galli (barnyard grass) assessed as diameter of leaf necrosis at 50 ug/ml measured after 2 days post compound treatment by leaf puncture assay; how it was run: as §1
[30] = test system: Echinochloa crus-galli; assay: Herbicidal activity against Echinochloa crus-galli (barnyard grass) assessed as diameter of leaf necrosis at 100 ug/ml measured after 2 days post compound treatment by leaf puncture assay; how it was run: as §1
[31] = test system: Echinochloa crus-galli; assay: Herbicidal activity against Echinochloa crus-galli (barnyard grass) assessed as diameter of leaf necrosis at 250 ug/ml measured after 2 days post compound treatment by leaf puncture assay; how it was run: as §1
[32] = test system: Digitaria sanguinalis; assay: Herbicidal activity against Digitaria sanguinalis (hairy crabgrass) assessed as diameter of leaf necrosis at 50 ug/ml measured after 2 days post compound treatment by leaf puncture assay; how it was run: as §1
[33] = test system: Digitaria sanguinalis; assay: Herbicidal activity against Digitaria sanguinalis (hairy crabgrass) assessed as diameter of leaf necrosis at 100 ug/ml measured after 2 days post compound treatment by leaf puncture assay; how it was run: as §1
[34] = test system: Digitaria sanguinalis; assay: Herbicidal activity against Digitaria sanguinalis (hairy crabgrass) assessed as diameter of leaf necrosis at 250 ug/ml measured after 2 days post compound treatment by leaf puncture assay; how it was run: as §1
[35] = test system: Cynodon dactylon; assay: Herbicidal activity against Cynodon dactylon assessed as diameter of leaf necrosis at 50 ug/ml measured after 2 days post compound treatment by leaf puncture assay; how it was run: as §1
[36] = test system: Cynodon dactylon; assay: Herbicidal activity against Cynodon dactylon assessed as diameter of leaf necrosis at 100 ug/ml measured after 2 days post compound treatment by leaf puncture assay; how it was run: as §1
[37] = test system: Cynodon dactylon; assay: Herbicidal activity against Cynodon dactylon assessed as diameter of leaf necrosis at 250 ug/ml measured after 2 days post compound treatment by leaf puncture assay; how it was run: as §1
[38] = test system: Bromus sterilis; assay: Herbicidal activity against Bromus sterilis assessed as diameter of leaf necrosis at 50 ug/ml measured after 2 days post compound treatment by leaf puncture assay; how it was run: as §1
[39] = test system: Bromus sterilis; assay: Herbicidal activity against Bromus sterilis assessed as diameter of leaf necrosis at 100 ug/ml measured after 2 days post compound treatment by leaf puncture assay; how it was run: as §1

Structure (SMILES)	Activity [1]	Activity [2]	Activity [3]	Activity [4]	Activity [5]	Activity [6]	Activity [7]	Activity [8]	Activity [9]	Activity [10]	Activity [11]	Activity [12]	Activity [13]	Activity [14]	Activity [15]	Activity [16]	Activity [17]	Activity [18]	Activity [19]	Activity [20]	other results
CC(C)=C[C@H]1C[C@H](C)[C@]2(CC[C@]3(C)C[C@@H]4C(C)=CC(=O)[C@H]4/C(C=O)=C\C[C@H]32)O1 [3-ANHYDRO-6-EPI-OPHIOBOLIN A]	inactive	1 mm	1 mm	2 mm	>3 mm	inactive	inactive	inactive	inactive	1 mm	1 mm	inactive	inactive	inactive	2 mm	2 mm	2 mm	1 mm	inactive	inactive	Activity [21]: inactive; Activity [22]: >3 mm; Activity [23]: 1 mm; Activity [24]: 1 mm; Activity [25]: 1 mm; Activity [26]: 1 mm; Activity [27]: 1 mm; Activity [28]: 1 mm; Activity [29]: 1 mm; Activity [30]: 1 mm; Activity [31]: 1 mm; Activity [32]: inactive; Activity [33]: 1 mm; Activity [34]: 1 mm; Activity [35]: inactive; Activity [36]: inactive; Activity [37]: inactive; Activity [38]: 1 mm; Activity [39]: 1 mm
CC(C)=C[C@H]1C[C@H](C)[C@]2(CC[C@]3(C)C[C@@H]4C(C)=CC(=O)[C@H]4/C(CO)=C\C[C@H]32)O1	inactive	inactive	inactive	inactive	inactive	inactive	inactive	inactive	inactive	inactive	inactive	inactive	inactive	inactive	inactive	inactive	inactive	inactive	inactive	inactive	Activity [21]: inactive; Activity [22]: inactive; Activity [23]: inactive; Activity [24]: inactive; Activity [25]: inactive; Activity [26]: inactive; Activity [27]: inactive; Activity [28]: inactive; Activity [29]: inactive; Activity [30]: inactive; Activity [31]: inactive; Activity [32]: inactive; Activity [33]: inactive; Activity [34]: inactive; Activity [35]: inactive; Activity [36]: inactive; Activity [37]: inactive; Activity [38]: inactive; Activity [39]: inactive
